Source: the M2OR odorant receptor database

Molecular target: T1, OR10J5 (Homo sapiens) (UniProt Q8NHC4)
T1 sequence (whole entry): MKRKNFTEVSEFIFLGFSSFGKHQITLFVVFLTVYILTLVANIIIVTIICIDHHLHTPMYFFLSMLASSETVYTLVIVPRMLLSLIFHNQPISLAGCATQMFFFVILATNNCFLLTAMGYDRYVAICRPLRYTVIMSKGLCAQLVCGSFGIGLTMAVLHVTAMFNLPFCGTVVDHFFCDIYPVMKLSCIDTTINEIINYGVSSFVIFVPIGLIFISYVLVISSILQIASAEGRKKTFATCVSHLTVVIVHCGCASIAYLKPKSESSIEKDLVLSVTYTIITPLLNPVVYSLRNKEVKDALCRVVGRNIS
Details: stereoisomer not certain
How it was run: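 Each receptor–molecule pair is labelled responsive or non-responsive (inactive) according to whether the original authors judged the measured signal statistically different from baseline. The data were taken from the main text and supplementary material of published papers and checked for typos and inconsistencies. Assay methods differed by source, with transient luciferase assays in mammalian cell lines being common.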
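Also: active if original authors judged signal statistically different from baseline.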

Odorant receptor agonist call, inactive:
CCCCCCCC(C)=O, CC12CCC(CC1=O)C2(C)C (stereo not given), CCCCCCCO, CCCC(C)=O, CCCCC(=O)CC, C=C(C)C1CCC(C)C(=O)C1 (stereo not given), C=CCOC(=O)CCCCCC, CCC(C(=O)O)c1ccccc1 (stereo not given), CCCCCCCCCCO, CCCCOC(=O)C(C)OC(=O)CCC (stereo not given), CCCCOC=O, CCCCC(=O)O, O=c1ccc2ccccc2o1, CCCCCCCCCS, CCCCCCCCCC(=O)[O-].[H+], CCCCCC1=C(C)CCC1=O, CCCCCCOC(C)=O, CCCCCO, CCOC(=O)C(C)C, CC(C)=CCCC(C)CCO (stereo not given), CC(=O)OCc1ccccc1, CCCCCCCC(=O)[O-].[H+], O=C1CCOc2ccccc21, CC(=O)Oc1ccccc1, CCCCCCCCS, CCCC(=O)C(C)=O, O=C1Cc2ccccc2O1, CCCCCC=O, O=C(c1ccccc1)c1ccccc1, CCCCCCC(=O)[O-].[H+]
